Measurements taken from ChEMBL document CHEMBL5038571, “Design and Synthesis of EZH2-Based PROTACs to Degrade the PRC2 Complex for Targeting the Noncatalytic Activity of EZH2” (J Med Chem, 2021).
Activity calls are given as the source filed them. The calls are words filed in the database; no cut-off is given here.

Key:
[1] = target: Protein cereblon/Histone-lysine N-methyltransferase EZH2 (Homo sapiens) (UniProt Q15910+Q96SW2); assay: PROTAC activity at CRBN E3 ligase/EZH2 in PRC2 complex in human WSUDLCL2 cells assessed as reduction in H3K27me3 level at 1 uM incubated for 48 hrs by Western blot analysis; assay type: cell-based
Sequence of Protein cereblon/Histone-lysine N-methyltransferase EZH2 (Homo sapiens) (Q15910 whole entry, looked up): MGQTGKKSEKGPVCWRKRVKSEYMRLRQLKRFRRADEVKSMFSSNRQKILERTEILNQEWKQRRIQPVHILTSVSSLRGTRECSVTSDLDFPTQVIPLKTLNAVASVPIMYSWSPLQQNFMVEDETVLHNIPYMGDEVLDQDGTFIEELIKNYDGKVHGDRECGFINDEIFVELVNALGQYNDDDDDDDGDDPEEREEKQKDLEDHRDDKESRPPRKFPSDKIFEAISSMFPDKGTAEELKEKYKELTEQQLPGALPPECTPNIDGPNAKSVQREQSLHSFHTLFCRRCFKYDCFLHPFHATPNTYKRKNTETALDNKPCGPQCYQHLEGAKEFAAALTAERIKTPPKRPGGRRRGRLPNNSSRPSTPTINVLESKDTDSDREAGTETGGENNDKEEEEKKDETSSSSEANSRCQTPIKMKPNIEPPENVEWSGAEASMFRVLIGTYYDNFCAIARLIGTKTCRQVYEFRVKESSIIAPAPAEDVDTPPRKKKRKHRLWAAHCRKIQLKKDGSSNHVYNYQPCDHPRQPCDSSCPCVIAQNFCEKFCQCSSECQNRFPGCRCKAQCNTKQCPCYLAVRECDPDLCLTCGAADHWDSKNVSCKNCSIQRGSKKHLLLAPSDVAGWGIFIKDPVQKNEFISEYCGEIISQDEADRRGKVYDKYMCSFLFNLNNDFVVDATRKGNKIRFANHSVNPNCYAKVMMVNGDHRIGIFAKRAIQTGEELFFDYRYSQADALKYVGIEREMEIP
Sequence of Protein cereblon/Histone-lysine N-methyltransferase EZH2 (Homo sapiens) (Q96SW2 whole entry, looked up): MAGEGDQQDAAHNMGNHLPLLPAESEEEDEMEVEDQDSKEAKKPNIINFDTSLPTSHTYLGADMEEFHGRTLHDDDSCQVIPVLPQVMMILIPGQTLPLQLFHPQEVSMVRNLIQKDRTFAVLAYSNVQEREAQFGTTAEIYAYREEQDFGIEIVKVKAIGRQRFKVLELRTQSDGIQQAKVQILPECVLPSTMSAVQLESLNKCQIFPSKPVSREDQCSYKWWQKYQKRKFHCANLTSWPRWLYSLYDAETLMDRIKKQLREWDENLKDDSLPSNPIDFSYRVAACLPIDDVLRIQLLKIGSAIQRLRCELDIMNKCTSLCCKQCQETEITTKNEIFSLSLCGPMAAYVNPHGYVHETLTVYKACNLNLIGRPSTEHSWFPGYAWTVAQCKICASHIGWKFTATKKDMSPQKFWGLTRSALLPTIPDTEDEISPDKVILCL
Method in brief: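 WSU-DLCL-2 cells treated 48 h (1 μM for the single-concentration screen), lysed; SDS-PAGE, nitrocellulose transfer, 5% milk block, primary antibody 4 °C overnight, chemiluminescence. Bands quantified by densitometry, normalized to GAPDH, expressed relative to DMSO-treated cells; mean ± SD of three independent experiments, t-test.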

[2] = target: Histone-lysine N-methyltransferase EZH2 (Homo sapiens, UniProt Q15910); assay type: cell-based, Sf9
Sequence of Histone-lysine N-methyltransferase EZH2 (Q15910 whole entry): as the sequence (Q15910 whole entry, looked up) above

NCI-H1299 [3] = assay: Downregulation of CENPK mRNA expression in human NCI-H1299 cells at 10 uM incubated for 48 hrs by qRT-PCR analysis; assay type: functional, cell-based
Method in brief: (§1)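 Cells treated 48 h. Total RNA extracted with Trizol, reverse-transcribed, and SYBR RT-qPCR run: 95 °C 30 s, then 40 cycles of 95 °C 6 s and 60 °C 20 s. mRNA normalized to the DMSO-treated group. Mean SD of three independent experiments, t-test versus DMSO.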

WSUDLCL2 = assay: Antiproliferative activity against human WSUDLCL2 cells harboring EZH2-Y641F mutant assessed as inhibition of cell growth at 10 uM incubated for 9 days by optical microscopic analysis; assay type: functional, cell-based; details: time 9.0 day
Method in brief: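 WSU-DLCL-2 cells seeded at 5 × 10³ per well, incubated 24 h, then exposed to 10 μM compound for 9 days with medium refreshed. Cells photographed and counted on days 1, 3, 5, 7 and 9. Mean SD of three independent experiments, t-test versus DMSO.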

A549 [4] = assay: Downregulation of […] mRNA expression in human A549 cells at 10 uM incubated for 48 hrs by qRT-PCR analysis; assay type: functional, cell-based; method in brief: as §1
A549 [5] = assay: Downregulation of ARL6IP mRNA expression in human A549 cells at 10 uM incubated for 48 hrs by qRT-PCR analysis; assay type: functional, cell-based; method in brief: as §1
A549 [6] = assay: Downregulation of CEP76 mRNA expression in human A549 cells at 10 uM incubated for 48 hrs by qRT-PCR analysis; assay type: functional, cell-based; method in brief: as §1
A549 [7] = assay: Downregulation of CENPK mRNA expression in human A549 cells at 10 uM incubated for 48 hrs by qRT-PCR analysis; assay type: functional, cell-based; method in brief: as §1
A549 [8] = assay: Downregulation of CHEK1 mRNA expression in human A549 cells at 10 uM incubated for 48 hrs by qRT-PCR analysis; assay type: functional, cell-based; method in brief: as §1
A549 [9] = assay: Downregulation of TACC3 mRNA expression in human A549 cells at 10 uM incubated for 48 hrs by qRT-PCR analysis; assay type: functional, cell-based; method in brief: as §1
NCI-H1299 [10] = assay: Downregulation of […] mRNA expression in human NCI-H1299 cells at 10 uM incubated for 48 hrs by qRT-PCR analysis; assay type: functional, cell-based; method in brief: as §1
NCI-H1299 [11] = assay: Downregulation of ARL6IP mRNA expression in human NCI-H1299 cells at 10 uM incubated for 48 hrs by qRT-PCR analysis; assay type: functional, cell-based; method in brief: as §1
NCI-H1299 [12] = assay: Downregulation of CEP76 mRNA expression in human NCI-H1299 cells at 10 uM incubated for 48 hrs by qRT-PCR analysis; assay type: functional, cell-based; method in brief: as §1
NCI-H1299 [13] = assay: Downregulation of CHEK1 mRNA expression in human NCI-H1299 cells at 10 uM incubated for 48 hrs by qRT-PCR analysis; assay type: functional, cell-based; method in brief: as §1
NCI-H1299 [14] = assay: Downregulation of TACC3 mRNA expression in human NCI-H1299 cells at 10 uM incubated for 48 hrs by qRT-PCR analysis; assay type: functional, cell-based; method in brief: as §1
MDA-MB-468 [15] = assay: Downregulation of […] mRNA expression in human MDA-MB-468 cells at 10 uM incubated for 48 hrs by qRT-PCR analysis; assay type: functional, cell-based; method in brief: as §1
MDA-MB-468 [16] = assay: Downregulation of ARL6IP mRNA expression in human MDA-MB-468 cells at 10 uM incubated for 48 hrs by qRT-PCR analysis; assay type: functional, cell-based; method in brief: as §1
MDA-MB-468 [17] = assay: Downregulation of CEP76 mRNA expression in human MDA-MB-468 cells at 10 uM incubated for 48 hrs by qRT-PCR analysis; assay type: functional, cell-based; method in brief: as §1
MDA-MB-468 [18] = assay: Downregulation of CHEK1 mRNA expression in human MDA-MB-468 cells at 10 uM incubated for 48 hrs by qRT-PCR analysis; assay type: functional, cell-based; method in brief: as §1
MDA-MB-468 [19] = assay: Downregulation of TACC3 mRNA expression in human MDA-MB-468 cells at 10 uM incubated for 48 hrs by qRT-PCR analysis; assay type: functional, cell-based; method in brief: as §1
A549 [20] = assay: Antiproliferative activity against human A549 cells harboring SWI/SNF mutant assessed as inhibition of cell growth at 10 uM treated for 9 days by optical microscopic analysis; assay type: functional, cell-based; details: time 9.0 day
Method in brief: (§2)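 Cells seeded at 5 × 10³ per well, grown 24 h, then exposed to compound at 10 μM for 9 days with medium refreshed. Cells were photographed and counted on days 1, 3, 5, 7 and 9. For lines 1-2, EZH2-targeting or control shRNA was induced in the cells. Mean SD of three independent experiments; t-test against control.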

NCI-H1299 [21] = assay: Antiproliferative activity against human NCI-H1299 cells harboring SWI/SNF mutant assessed as inhibition of cell growth at 10 uM treated for 9 days by optical microscopic analysis; assay type: functional, cell-based; details: time 9.0 day; method in brief: as §2
MDA-MB-468 [22] = assay: Downregulation of CENPK mRNA expression in human MDA-MB-468 cells at 10 uM incubated for 48 hrs by qRT-PCR analysis; assay type: functional, cell-based; method in brief: as §1

`CC[C@H](C)n1cc(C)c2c(C(=O)NCc3c(C)cc(C)[nH]c3=O)cc(-c3ccc(N4CCN(CCCCCCCCCOc5cccc6c5C(=O)N(C5CCC(=O)NC5=O)C6=O)CC4)nc3)cc21` (stereo not given in full) was tested, and the Activity [1] was “Active” and the IC50 [2] was 16 nM.

`CCN(c1cc(-c2ccc(CN3CCN(CCCCOc4cccc5c4C(=O)N(C4CCC(=O)NC4=O)C5=O)CC3)cc2)cc(C(=O)NCc2c(C)cc(C)[nH]c2=O)c1C)C1CCOCC1` (stereo not given) was tested, and the Activity [1] was “Active” and the IC50 [2] was 3.7 nM.

Work on `CC[C@H](C)n1cc(C)c2c(C(=O)NCc3c(C)cc(C)[nH]c3=O)cc(-c3ccc(N4CCN(CCCCCCOc5cccc6c5C(=O)N(C5CCC(=O)NC5=O)C6=O)CC4)nc3)cc21` (stereo not given in full) yielded an IC50 [2] of 4 nM.

For `CC[C@H](C)n1cc(C)c2c(C(=O)NCc3c(C)cc(C)[nH]c3=O)cc(-c3ccc(N4CCN(CCCCCCCCCCCOc5cccc6c5C(=O)N(C5CCC(=O)NC5=O)C6=O)CC4)nc3)cc21` (stereo not given in full), the Activity [1] was “Active” and the IC50 [2] was 165 nM.

Work on `CCN(c1cc(-c2ccc(CN3CCN(CCCCCCCCCCCCOc4cccc5c4C(=O)N(C4CCC(=O)NC4=O)C5=O)CC3)cc2)cc(C(=O)NCc2c(C)cc(C)[nH]c2=O)c1C)C1CCOCC1` (stereo not given) yielded an IC50 [2] of 53 nM.

For `CCN(c1cc(-c2ccc(CN3CCOCC3)cc2)cc(C(=O)NCc2c(C)cc(C)[nH]c2=O)c1C)C1CCOCC1`, the Activity (NCI-H1299 [3]) was “inactive”, the Activity (WSUDLCL2) was “Active” and the Activity (A549 [4]) was “inactive”. For the same compound, the Activity (A549 [5]) was “inactive”, the Activity (A549 [6]) was “inactive” and the Activity (A549 [7]) was “inactive”. For the same compound, the Activity (A549 [8]) was “inactive”, the Activity (A549 [9]) was “inactive” and the Activity (NCI-H1299 [10]) was “inactive”. For the same compound, the Activity (NCI-H1299 [11]) was “inactive”, the Activity (NCI-H1299 [12]) was “inactive” and the Activity (NCI-H1299 [13]) was “inactive”. For the same compound, the Activity (NCI-H1299 [14]) was “inactive”, the Activity (MDA-MB-468 [15]) was “inactive” and the Activity (MDA-MB-468 [16]) was “inactive”. The Activity (MDA-MB-468 [17]) was “inactive”, the Activity (MDA-MB-468 [18]) was “inactive” and the Activity (MDA-MB-468 [19]) was “inactive”. For the same compound, the Activity (A549 [20]) was “inactive”, the Activity (NCI-H1299 [21]) was “inactive” and the Activity (MDA-MB-468 [22]) was “inactive”.

`CCN(c1cc(-c2ccc(CN3CCN(CCCCCOc4cccc5c4C(=O)N(C4CCC(=O)NC4=O)C5=O)CC3)cc2)cc(C(=O)NCc2c(C)cc(C)[nH]c2=O)c1C)C1CCOCC1` (stereo not given) gave an IC50 [2] of 4.5 nM.

With `CCN(c1cc(-c2ccc(CN3CCN(CCCCCCCCCCCOc4cccc5c4C(=O)N(C4CCC(=O)NC4=O)C5=O)CC3)cc2)cc(C(=O)NCc2c(C)cc(C)[nH]c2=O)c1C)C1CCOCC1` (stereo not given) the Activity [1] was “Active” and the IC50 [2] was 30 nM.

In the case of `CCN(c1cc(-c2ccc(CN3CCN(CCCCCCCCOc4cccc5c4C(=O)N(C4CCC(=O)NC4=O)C5=O)CC3)cc2)cc(C(=O)NCc2c(C)cc(C)[nH]c2=O)c1C)C1CCOCC1` (stereo not given), the Activity [1] is reported as “Active” and the IC50 [2] is reported as 3.4 nM.

`CCN(c1cc(-c2ccc(CN3CCN(CCCCCCOc4cccc5c4C(=O)N(C4CCC(=O)NC4=O)C5=O)CC3)cc2)cc(C(=O)NCc2c(C)cc(C)[nH]c2=O)c1C)C1CCOCC1` (stereo not given) gave an IC50 [2] of 3.9 nM.
